# Numbered stars: 1 amine (or outer) side, 2 acyl side, 3 side chain; on linkers, the order of the positions; unused ones are H or OH. Bridge positions count the residues as written; N and C are the ends. Square brackets hold non-standard residues; d marks the D form. Peptide text beside a SMILES is read from it. Phe(Nα-(CH2)3CO) = O=C([C@H](Cc1ccccc1)N(CCCC(=O)[*:3])[*:1])[*:2]; N(2-aminoethyl)Phe = O=C([C@H](Cc1ccccc1)N(CCN[*:3])[*:1])[*:2]
# Columns and labels:
# [1] = biological target: T1, Somatostatin receptor type 5 (Homo sapiens, UniProt P35346); experiment: Binding affinity to sst5 receptor
# [2] = biological target: Somatostatin receptor type 1 (Homo sapiens, UniProt P30872); experiment: Displacement of [125I](Leu8,D-Trp22,Tyr25)-SRIF28 from human sst1 receptor
# In short: (§1)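 Membranes came from CHO-K1 and CCL39 cells stably expressing the human sst1–sst5 receptors. Receptor autoradiography was performed on 20 µm pellet sections mounted on slides. IC50 was derived from signal quantified by computer-assisted image processing.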
# [3] = biological target: Somatostatin receptor type 2 (Homo sapiens, UniProt P30874); experiment: Displacement of [125I](Leu8,D-Trp22,Tyr25)-SRIF28 from human sst2 receptor; in short: as §1
# [4] = biological target: Somatostatin receptor type 3 (Homo sapiens, UniProt P32745); experiment: Displacement of [125I](Leu8,D-Trp22,Tyr25)-SRIF28 from human sst3 receptor; in short: as §1
# [5] = biological target: Somatostatin receptor type 4 (Homo sapiens, UniProt P31391); experiment: Displacement of [125I](Leu8,D-Trp22,Tyr25)-SRIF28 from human sst4 receptor; in short: as §1
# [6] = biological target: T1, Somatostatin receptor type 5; experiment: Displacement of [125I](Leu8,D-Trp22,Tyr25)-SRIF28 from human sst5 receptor; in short: as §1
# Somatostatin receptor type 3, sequence (P32745 whole entry): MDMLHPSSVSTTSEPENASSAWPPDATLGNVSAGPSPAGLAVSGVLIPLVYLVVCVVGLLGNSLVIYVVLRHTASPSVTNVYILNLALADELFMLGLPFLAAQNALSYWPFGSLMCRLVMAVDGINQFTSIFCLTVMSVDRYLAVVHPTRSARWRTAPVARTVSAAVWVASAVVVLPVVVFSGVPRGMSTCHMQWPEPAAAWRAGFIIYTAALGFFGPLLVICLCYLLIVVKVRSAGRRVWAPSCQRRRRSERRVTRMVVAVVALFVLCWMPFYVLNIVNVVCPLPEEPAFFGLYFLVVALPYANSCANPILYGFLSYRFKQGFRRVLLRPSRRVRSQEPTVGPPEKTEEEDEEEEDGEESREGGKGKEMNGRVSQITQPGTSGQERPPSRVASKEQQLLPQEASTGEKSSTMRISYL
# Somatostatin receptor type 1, sequence (P30872 whole entry): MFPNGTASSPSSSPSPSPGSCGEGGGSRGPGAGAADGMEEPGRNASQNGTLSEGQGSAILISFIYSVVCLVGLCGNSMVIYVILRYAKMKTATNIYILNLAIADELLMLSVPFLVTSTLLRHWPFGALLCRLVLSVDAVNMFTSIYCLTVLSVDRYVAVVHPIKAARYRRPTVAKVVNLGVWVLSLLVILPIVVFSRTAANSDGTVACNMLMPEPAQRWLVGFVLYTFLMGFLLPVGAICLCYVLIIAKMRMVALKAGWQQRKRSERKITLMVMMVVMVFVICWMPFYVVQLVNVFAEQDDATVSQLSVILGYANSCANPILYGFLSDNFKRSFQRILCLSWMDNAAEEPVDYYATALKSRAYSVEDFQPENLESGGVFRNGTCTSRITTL
# Somatostatin receptor type 2, sequence (P30874 whole entry): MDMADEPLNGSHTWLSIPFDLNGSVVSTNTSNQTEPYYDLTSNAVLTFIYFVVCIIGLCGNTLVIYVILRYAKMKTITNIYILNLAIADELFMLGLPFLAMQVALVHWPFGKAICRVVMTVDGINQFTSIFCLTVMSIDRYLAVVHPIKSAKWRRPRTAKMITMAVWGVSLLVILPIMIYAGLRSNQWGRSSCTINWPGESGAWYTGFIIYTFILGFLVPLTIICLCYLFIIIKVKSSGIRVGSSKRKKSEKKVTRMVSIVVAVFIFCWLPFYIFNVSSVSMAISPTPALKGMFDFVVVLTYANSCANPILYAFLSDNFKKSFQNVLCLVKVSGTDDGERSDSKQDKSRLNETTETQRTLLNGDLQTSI
# Somatostatin receptor type 4, sequence (P31391 whole entry): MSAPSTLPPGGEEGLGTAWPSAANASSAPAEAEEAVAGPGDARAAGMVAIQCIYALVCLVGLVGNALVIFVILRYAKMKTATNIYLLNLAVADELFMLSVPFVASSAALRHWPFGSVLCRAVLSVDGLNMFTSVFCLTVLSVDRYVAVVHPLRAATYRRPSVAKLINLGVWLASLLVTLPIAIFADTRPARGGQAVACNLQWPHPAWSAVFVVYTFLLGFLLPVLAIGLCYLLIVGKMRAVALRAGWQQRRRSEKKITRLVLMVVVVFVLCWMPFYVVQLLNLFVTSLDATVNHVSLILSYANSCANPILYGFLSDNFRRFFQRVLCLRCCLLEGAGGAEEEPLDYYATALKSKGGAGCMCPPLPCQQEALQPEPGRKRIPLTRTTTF
# T1 sequence (P35346 whole entry): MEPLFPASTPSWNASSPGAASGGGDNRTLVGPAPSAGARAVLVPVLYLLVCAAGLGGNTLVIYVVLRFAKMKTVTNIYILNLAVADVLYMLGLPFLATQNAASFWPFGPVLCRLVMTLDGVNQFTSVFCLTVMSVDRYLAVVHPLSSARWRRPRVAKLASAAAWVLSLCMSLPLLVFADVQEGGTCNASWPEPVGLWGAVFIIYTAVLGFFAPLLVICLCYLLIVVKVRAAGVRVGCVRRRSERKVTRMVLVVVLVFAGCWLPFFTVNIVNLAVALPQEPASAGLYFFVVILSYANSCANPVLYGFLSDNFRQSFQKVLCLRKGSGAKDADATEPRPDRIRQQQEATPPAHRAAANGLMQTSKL
Structure (SMILES),IC50 [1] [nM],IC50 [2] [nM],IC50 [3] [nM],IC50 [4] [nM],IC50 [5] [nM],IC50 [6] [nM]
CC(C)[C@@H]1NC(=O)[C@H](CCCCN)NC(=O)[C@@H](Cc2c[nH]c3ccccc23)NC(=O)[C@H](Cc2ccc(O)cc2)NC(=O)[C@H](Cc2ccccc2)NCCNC(=O)CCCN([C@@H](Cc2ccccc2)C(=O)N[C@H](C(N)=O)[C@@H](C)O)C1=O (H-[N(2-aminoethyl)Phe]Y[dW]KV[Phe(Nα-(CH2)3CO)]T-NH2; lactam 1-6),67,–,–,–,–,–
C[C@@H](O)[C@@H]1NC(=O)[C@H](CCCCN)NC(=O)[C@@H](Cc2c[nH]c3ccccc23)NC(=O)[C@H](Cc2ccccc2)NC(=O)[C@@H](NC(=O)[C@H](N)Cc2ccccc2)CCCC[C@@H](C(=O)N[C@H](CO)[C@@H](C)O)NC1=O,–,> 1000,49,> 1000,214,203
C[C@H](N)COC(=O)[C@H](CCCCN)NC(=O)Cc1c(-c2ccc3ccccc3c2)[nH]c2c1ccc1ccccc12,0.4,–,–,–,–,–

# Further lines, results first:
IC50 [1] [nM],IC50 [2] [nM],IC50 [3] [nM],IC50 [4] [nM],IC50 [5] [nM],IC50 [6] [nM],Structure (SMILES)
–,> 1000,44,> 1000,412,28,C[C@@H](O)[C@@H]1NC(=O)[C@H](CCCCN)NC(=O)[C@@H](Cc2c[nH]c3ccccc23)NC(=O)[C@H](Cc2ccccc2)NC(=O)[C@@H](NC(=O)[C@H](N)Cc2ccccc2)C/C=C\C[C@@H](C(=O)N[C@H](CO)[C@@H](C)O)NC1=O
–,961,> 1000,> 1000,141,206,C[C@@H](O)[C@@H](CO)NC(=O)[C@@H]1C/C=C\C[C@H](NC(=O)[C@H](N)Cc2ccccc2)C(=O)N[C@@H](Cc2ccccc2)C(=O)N[C@H](Cc2c[nH]c3ccccc23)C(=O)N[C@@H](CCCCN)C(=O)N[C@@H](Cc2ccccc2)C(=O)N1

# Source: ChEMBL document CHEMBL1140751, “Novel sst5-selective somatostatin dicarba-analogues: synthesis and conformation-affinity relationships” (J Med Chem, 2008)
